Data published in publication PMC3418399 (Molecular microbiology, 2012).
“Also recorded” adds a separate entry of the source. Where two headings read alike, the source gives them in different places. Non-standard residues stand in square brackets, D forms with d.

Columns and labels:
human red blood cells = test: Hemolysis; assay type: cell-based; conditions: for lysis of red blood cells: ≤100 μM
[1] = test system: human epithelial (HEp2) cells; test: Toxicity for cultured human epithelial cells; assay type: cell-based
[2] = test system: AD/CDR1 (Wild type CaCdr1p; AD/CaCDR1B); test: Agarose diffusion FLC chemosensitization assay; assay type: cell-based, Saccharomyces cerevisiae; conditions: for chemosensitization of cells overexpressing CaCdr1p to FLC: ~6 nmole/disk, FLC 40 μg ml^−1
[3] = molecular target: T1, CaCdr1p-mediated rhodamine 6G efflux in AD/CaCDR1 cells (Candida albicans, UniProt P43071); test: Glucose-dependent rhodamine 6G efflux in whole cells; assay type: cell-based
Cdr1p ATPase = Cdr1p ATPase (Candida albicans, UniProt P43071); test: CaCdr1p ATPase inhibition assay; assay type: biochemical
Pma1p ATPase = molecular target: T2, Pma1p ATPase (Saccharomyces cerevisiae, UniProt P05030); test: Pma1p ATPase assay; assay type: biochemical; conditions: read-out: IC50 Pma1p ATPase; pH 7.0, 10 μM oligomycin
T2 sequence (P05030 1-918): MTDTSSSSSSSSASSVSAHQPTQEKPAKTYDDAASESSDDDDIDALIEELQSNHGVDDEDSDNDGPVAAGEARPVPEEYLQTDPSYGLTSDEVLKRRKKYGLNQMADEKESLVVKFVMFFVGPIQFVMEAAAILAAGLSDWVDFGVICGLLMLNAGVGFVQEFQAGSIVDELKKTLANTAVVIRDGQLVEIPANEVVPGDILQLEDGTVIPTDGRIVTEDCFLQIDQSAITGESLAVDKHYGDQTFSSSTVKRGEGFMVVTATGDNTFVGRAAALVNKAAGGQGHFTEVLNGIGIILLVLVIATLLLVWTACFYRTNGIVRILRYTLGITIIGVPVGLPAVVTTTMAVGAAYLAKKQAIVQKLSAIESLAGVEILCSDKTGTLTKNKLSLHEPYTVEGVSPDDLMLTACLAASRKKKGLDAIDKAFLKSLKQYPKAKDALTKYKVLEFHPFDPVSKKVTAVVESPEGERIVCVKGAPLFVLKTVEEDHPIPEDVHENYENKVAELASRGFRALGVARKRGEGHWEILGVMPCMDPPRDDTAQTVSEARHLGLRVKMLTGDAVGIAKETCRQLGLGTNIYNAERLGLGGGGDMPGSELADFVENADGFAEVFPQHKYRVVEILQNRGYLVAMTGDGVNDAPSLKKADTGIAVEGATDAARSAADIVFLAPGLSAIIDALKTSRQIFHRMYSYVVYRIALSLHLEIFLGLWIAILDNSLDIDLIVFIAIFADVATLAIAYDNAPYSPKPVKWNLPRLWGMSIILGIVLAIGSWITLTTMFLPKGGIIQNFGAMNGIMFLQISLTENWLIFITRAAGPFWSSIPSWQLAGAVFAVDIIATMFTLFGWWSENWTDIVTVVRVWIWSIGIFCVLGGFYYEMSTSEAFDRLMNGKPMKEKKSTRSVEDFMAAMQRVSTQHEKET

AD/pABC3 (Control) [4] = test: MIC, liquid microdilution; assay type: cell-based, Saccharomyces cerevisiae; conditions: AD/pABC3, Control; RC21 and rhodamines; CSM pH 7.0, 30°C, 48 h
[5] = test system: AD/CDR1 (Wild type CaCdr1p); test: MIC, liquid microdilution; assay type: cell-based, Saccharomyces cerevisiae; conditions: AD/CDR1, Wild type; RC21 and rhodamines; CSM pH 7.0, 30°C, 48 h
EL1/TM2 (CaCdr1p G547R) = test: MIC, liquid microdilution; assay type: cell-based, Saccharomyces cerevisiae; conditions: EL1/TM2, G547R; RC21 and rhodamines; CSM pH 7.0, 30°C, 48 h
EL3 (CaCdr1p Q714K) = test: MIC, liquid microdilution; assay type: cell-based, Saccharomyces cerevisiae; conditions: EL3, Q714K; RC21 and rhodamines; CSM pH 7.0, 30°C, 48 h
EL4-1 (CaCdr1p Q1226K) = test: MIC, liquid microdilution; assay type: cell-based, Saccharomyces cerevisiae; conditions: EL4-1, Q1226K; RC21 and rhodamines; CSM pH 7.0, 30°C, 48 h
EL4-2 (CaCdr1p Q1226R) = test: MIC, liquid microdilution; assay type: cell-based, Saccharomyces cerevisiae; conditions: EL4-2, Q1226R; RC21 and rhodamines; CSM pH 7.0, 30°C, 48 h
EL6 (CaCdr1p Q1445R) = test: MIC, liquid microdilution; assay type: cell-based, Saccharomyces cerevisiae; conditions: EL6, Q1445R; RC21 and rhodamines; CSM pH 7.0, 30°C, 48 h
TM5 (CaCdr1p V674F) = test: MIC, liquid microdilution; assay type: cell-based, Saccharomyces cerevisiae; conditions: TM5, V674F; RC21 and rhodamines; CSM pH 7.0, 30°C, 48 h
AD/pABC3 (Control) [6] = test: Agarose diffusion FLC chemosensitization assay; assay type: cell-based, Saccharomyces cerevisiae; conditions: presence or absence of FLC at 1/4 MIC
[7] = test system: S. cerevisiae AD/CaCDR1 variants; test: Spontaneous variants resistant to FLC chemosensitization; assay type: cell-based, Saccharomyces cerevisiae
[8] = test system: AD/pABC3 or AD/CaCDR1 cells; test: Rhodamine 6G uptake in de-energised cells; assay type: cell-based, Saccharomyces cerevisiae; conditions: concentrations <20 μM
In short: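 Host S. cerevisiae and Cdr1p-expressing cells were harvested at log phase, washed, and suspended in 50 mM HEPES-NaOH pH 7.0. They were de-energised with 5 mM 2-deoxyglucose (30 °C, 30 min), then given 15 μM R6G ± test peptide at OD600 1.0. Samples taken at time intervals were boiled 10 min in SDS/mercaptoethanol/Tris pH 6.8 lysis buffer. Released R6G was quantified fluorimetrically against a standard curve in lysis buffer.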

C. albicans strain CIA4 = test: Agarose diffusion / checkerboard FLC chemosensitization; assay type: cell-based, Candida albicans; conditions: FLC-susceptible strain CIA4; 7.5 nmole RC21
In short: (§1)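 Agarose diffusion on C. albicans clinical isolates. Base CSM-ura with FLC at the indicated concentration was solidified with 0.6% agarose. Cells were layered over it in CSM-ura overlay (0.4% agarose plus FLC). Crude, non-HPLC-purified test peptide (7.5 nmole) was dried on a paper disk at 37 °C for 1-2 h and placed on the overlay. Plates were incubated at 30 °C for 48 h, and inhibition-zone diameters were compared with and without FLC.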

[9] = test system: C. albicans strain MML33 (deleted of both copies of CDR1); test: as above; assay type: cell-based, Candida albicans; conditions: 7.5 nmole RC21
In short: as §1

[10] = molecular target: T1, CaCdr1p-mediated rhodamine 6G efflux in AD/CaCDR1 cells; conditions: 1.25 μM; S. cerevisiae strain overexpressing CaCdr1p; ref Holmes et al., 2008; cited from earlier work
CaCdr2p = conditions: 1.25 μM; strain overexpressing CaCdr2p; ref Holmes et al., 2008; cited from earlier work
C. albicans MML611 = conditions: 0.62 μM; FLC-resistant MML611; ref Holmes et al., 2008; cited from earlier work
C. albicans MML610 = conditions: 0.62 μM; FLC-susceptible parental strain MML610; ref Holmes et al., 2008; cited from earlier work

T1 sequence (P43071 whole entry): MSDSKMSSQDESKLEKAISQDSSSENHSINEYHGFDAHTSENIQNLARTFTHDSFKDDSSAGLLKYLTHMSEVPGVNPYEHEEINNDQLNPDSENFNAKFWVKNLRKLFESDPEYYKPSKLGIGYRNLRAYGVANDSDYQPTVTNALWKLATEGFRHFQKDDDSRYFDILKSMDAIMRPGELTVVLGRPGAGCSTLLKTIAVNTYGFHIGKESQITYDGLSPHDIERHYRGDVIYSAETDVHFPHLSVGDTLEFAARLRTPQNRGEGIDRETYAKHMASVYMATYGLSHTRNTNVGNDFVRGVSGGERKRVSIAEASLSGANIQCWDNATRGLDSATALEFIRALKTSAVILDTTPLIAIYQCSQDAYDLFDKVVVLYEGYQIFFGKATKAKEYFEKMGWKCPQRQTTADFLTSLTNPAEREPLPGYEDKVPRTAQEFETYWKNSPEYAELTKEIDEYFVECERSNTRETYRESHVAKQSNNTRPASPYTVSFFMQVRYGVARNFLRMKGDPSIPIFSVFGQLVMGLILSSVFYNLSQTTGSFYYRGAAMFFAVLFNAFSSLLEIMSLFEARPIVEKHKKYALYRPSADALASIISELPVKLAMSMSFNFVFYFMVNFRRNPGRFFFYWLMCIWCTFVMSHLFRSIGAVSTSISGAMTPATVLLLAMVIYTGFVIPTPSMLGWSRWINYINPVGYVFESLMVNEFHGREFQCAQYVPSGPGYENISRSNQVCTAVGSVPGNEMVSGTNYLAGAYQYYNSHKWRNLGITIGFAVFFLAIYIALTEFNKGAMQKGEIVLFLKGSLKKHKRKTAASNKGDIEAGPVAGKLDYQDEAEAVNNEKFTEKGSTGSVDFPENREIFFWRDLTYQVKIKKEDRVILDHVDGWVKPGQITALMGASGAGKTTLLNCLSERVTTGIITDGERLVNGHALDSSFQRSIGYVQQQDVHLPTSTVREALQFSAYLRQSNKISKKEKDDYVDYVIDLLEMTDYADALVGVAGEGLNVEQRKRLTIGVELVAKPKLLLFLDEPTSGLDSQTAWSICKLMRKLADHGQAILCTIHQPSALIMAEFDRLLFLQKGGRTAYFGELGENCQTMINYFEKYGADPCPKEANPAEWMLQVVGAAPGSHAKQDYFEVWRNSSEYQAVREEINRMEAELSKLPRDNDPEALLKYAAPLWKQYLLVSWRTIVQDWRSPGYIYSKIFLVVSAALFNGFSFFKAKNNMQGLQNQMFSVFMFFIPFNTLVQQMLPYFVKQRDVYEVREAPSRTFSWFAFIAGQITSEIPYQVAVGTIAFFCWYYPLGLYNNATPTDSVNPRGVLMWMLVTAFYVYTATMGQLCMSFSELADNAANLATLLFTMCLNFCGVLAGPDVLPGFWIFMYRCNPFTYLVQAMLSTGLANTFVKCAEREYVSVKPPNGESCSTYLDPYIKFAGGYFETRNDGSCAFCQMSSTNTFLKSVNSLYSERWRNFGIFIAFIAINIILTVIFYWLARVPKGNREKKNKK
Sequence of Cdr1p ATPase (P43071 whole entry): as above

Molecule: C[C@@H]1[C@H](O)[C@@H](C)/C=C/C=C/C=C/C=C/C=C/C=C/C=C/[C@H](O[C@@H]2O[C@H](C)[C@@H](O)[C@H](N)[C@@H]2O)C[C@@H]2O[C@](O)(C[C@@H](O)C[C@@H](O)[C@H](O)CC[C@@H](O)C[C@@H](O)CC(=O)O[C@H]1C)C[C@H](O)[C@H]2C(=O)O [Amphotericin B]
- concentration causing complete lysis of red blood cells (human red blood cells; human): 3 µM
- concentration rendering human epithelial cells inviable ([1]; human): 15 µM

Molecule: D-NH2-FFKW(Mtr)QRRR-CONH2 [RC21v1]
- chemosensitization of CaCdr1p-dependent FLC resistance ([2]; agarose diffusion assays, amount not stated (partly data not shown)): ineffective
- chemosensitization of cells overexpressing CaCdr1p to FLC ([2]; agarose diffusion): inactive
- concentration required to obtain a significant effect on R6G efflux ([3]; effect independent of glucose, non-specific membrane permeabilization): At least 40 μM

Molecule: D-NH2-FFKWQRRR-CONH2 + Mtr (H-[dF][dF][dK][dW][dQ][dR][dR][dR]-NH2; also: + Mtr, position not given here) [RC21]
- increase in potency against CaCdr1p ATPase activity during deconvolution (Cdr1p ATPase; IC50 = 20 → 1.3 μM): 16 fold
- mode of inhibition of CaCdr1p ATPase (Cdr1p ATPase; preincubation of membranes with ATP): not a competitive inhibitor
- IC50 (Pma1p ATPase): 5 µM
- MIC (AD/pABC3 (Control) [4]): >20 µM
- MIC [5]: 20 µM
- MIC (EL1/TM2 (CaCdr1p G547R)): 20 µM
- MIC (EL3 (CaCdr1p Q714K)): 20 µM
- MIC (EL4-1 (CaCdr1p Q1226K)): 20 µM
- MIC (EL4-2 (CaCdr1p Q1226R)): 20 µM
- MIC (EL6 (CaCdr1p Q1445R)): 20 µM
- MIC (TM5 (CaCdr1p V674F)): 20 µM
- effect on growth of strain AD/pABC3 (AD/pABC3 (Control) [6]): no effect
- inhibition of FLC resistance mediated by over-expression in S. cerevisiae of CaCdr1p ([2]; crude RC21 6 nmole/disk, FLC at 1/4 MIC): inhibited FLC resistance
- Resistance to FLC chemosensitization ([7]; variant C1, Q1226K, External loop 4): High
- Resistance to FLC chemosensitization ([7]; variant C2, G547R, TMD1, TMS2): High
- Resistance to FLC chemosensitization ([7]; variant E1, V674F, TMD1, TMS5): Moderate
- Resistance to FLC chemosensitization ([7]; variant E2, V674F, TMD1, TMS5): Moderate
- Resistance to FLC chemosensitization ([7]; variant F1, Q1226K, External loop 4): High
- Resistance to FLC chemosensitization ([7]; variant F2, Q1226K, External loop 4): High
- Resistance to FLC chemosensitization ([7]; variant F3, Q714K, External loop 3): High
- Resistance to FLC chemosensitization ([7]; variant HE2, Q1226R, External loop 4): High
- effect on the rate of uptake of R6G [8]: no significant effect
- lysis of red blood cells (human red blood cells): did not lyse; also recorded: did not hemolyse
- effect on FLC susceptibility (C. albicans strain CIA4): conferred increased FLC susceptibility
- effect on FLC susceptibility [9]: minor effect
- inhibition of glucose-dependent R6G efflux [10]: 90%
- effect on glucose-dependent R6G efflux (CaCdr2p): no effect
- inhibition of glucose-dependent R6G efflux (C. albicans MML611): 90%
- inhibition of glucose-dependent R6G efflux (C. albicans MML610): detectably inhibited

Molecule: RC21v2: HPLC-purified RC21 derivative with a single Mtr group attached to one of its three C-terminal arginine residues (FFKWQRRR)
- IC50 (Pma1p ATPase): 5 µM
- chemosensitization of yeast over-expressing CaCdr1p to FLC ([2]; ~5.5 nmol per disk, agarose diffusion): chemosensitized
- chemosensitization of cells overexpressing CaCdr1p to FLC ([2]; agarose diffusion): chemosensitized
- Resistance to FLC chemosensitization ([7]; variant R1, Q714K, External loop 3): High
- Resistance to FLC chemosensitization ([7]; variant R2, Q1445K, External loop 6): High
- Resistance to FLC chemosensitization ([7]; variant R3, Q1226K, External loop 4): High
- Resistance to FLC chemosensitization ([7]; variant R4, Q1226K, External loop 4): High
- inhibition of glucose-dependent R6G efflux ([3]; 1.25 μM, after 5 minutes of preincubation): fully inhibited
- lysis of red blood cells (human red blood cells): did not lyse; also recorded: did not hemolyse
- effect on growth or viability of a human epithelial cell line ([1]; 100 μM (≤100 μM in Fig. 7 legend)): did not affect; also recorded: did not kill
